Laboratory results published in the M2OR odorant receptor database.

Assays:
Conditions in all cases: stereoisomer not certain
UniProt Q8VF52 = target: T1, UniProt Q8VF52
T1 sequence (whole entry): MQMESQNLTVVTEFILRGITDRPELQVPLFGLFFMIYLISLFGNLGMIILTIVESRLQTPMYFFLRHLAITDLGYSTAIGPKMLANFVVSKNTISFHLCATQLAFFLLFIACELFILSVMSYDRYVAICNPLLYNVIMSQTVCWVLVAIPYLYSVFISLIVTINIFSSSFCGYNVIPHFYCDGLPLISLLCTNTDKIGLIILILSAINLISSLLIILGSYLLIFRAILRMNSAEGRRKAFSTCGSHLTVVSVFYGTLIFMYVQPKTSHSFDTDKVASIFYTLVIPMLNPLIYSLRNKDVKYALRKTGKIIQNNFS
Procedure, shortened: (§1)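 Each entry records the cell line, G-protein, co-transfected protein and tags used. Methods varied with the source, often transient luciferase assays in mammalian cell lines. A receptor–molecule pair is called responsive (active) if the original authors judged its signal statistically different from baseline and non-responsive (inactive) otherwise.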

UniProt Q8VFG6 = target: T2, UniProt Q8VFG6
T2 sequence (whole entry): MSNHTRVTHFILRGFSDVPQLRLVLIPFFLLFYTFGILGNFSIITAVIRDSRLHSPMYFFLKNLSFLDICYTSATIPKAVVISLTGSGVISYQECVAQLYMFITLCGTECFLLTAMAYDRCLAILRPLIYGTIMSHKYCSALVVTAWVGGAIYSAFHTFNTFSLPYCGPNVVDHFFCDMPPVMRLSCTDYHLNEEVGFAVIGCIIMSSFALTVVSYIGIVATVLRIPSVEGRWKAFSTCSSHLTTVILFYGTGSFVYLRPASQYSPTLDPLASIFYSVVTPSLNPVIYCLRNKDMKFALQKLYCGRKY
Procedure, shortened: as §1

UniProt Q8VFZ6 = target: T3, UniProt Q8VFZ6
T3 sequence (whole entry): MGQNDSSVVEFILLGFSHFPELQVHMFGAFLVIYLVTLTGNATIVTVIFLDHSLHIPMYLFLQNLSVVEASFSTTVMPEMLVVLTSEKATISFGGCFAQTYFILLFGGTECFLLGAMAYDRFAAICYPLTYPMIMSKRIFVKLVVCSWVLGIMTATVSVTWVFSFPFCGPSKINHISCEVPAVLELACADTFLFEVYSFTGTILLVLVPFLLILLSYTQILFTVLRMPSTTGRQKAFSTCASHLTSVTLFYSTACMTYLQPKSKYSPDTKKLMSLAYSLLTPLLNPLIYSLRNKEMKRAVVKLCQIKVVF
Procedure, shortened: as §1

UniProt Q8VG01 = target: T4, UniProt Q8VG01
T4 sequence (whole entry): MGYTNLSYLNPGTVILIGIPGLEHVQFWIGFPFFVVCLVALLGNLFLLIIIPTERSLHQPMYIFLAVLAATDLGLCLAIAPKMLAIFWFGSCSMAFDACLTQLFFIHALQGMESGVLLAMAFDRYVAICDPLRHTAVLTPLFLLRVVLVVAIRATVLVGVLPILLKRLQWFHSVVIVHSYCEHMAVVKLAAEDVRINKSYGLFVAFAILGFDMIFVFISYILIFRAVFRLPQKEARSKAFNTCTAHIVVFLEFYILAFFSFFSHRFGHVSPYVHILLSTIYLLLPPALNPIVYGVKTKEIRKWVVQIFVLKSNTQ
Procedure, shortened: as §1

UniProt Q8VG22 = target: T5, UniProt Q8VG22
T5 sequence (whole entry): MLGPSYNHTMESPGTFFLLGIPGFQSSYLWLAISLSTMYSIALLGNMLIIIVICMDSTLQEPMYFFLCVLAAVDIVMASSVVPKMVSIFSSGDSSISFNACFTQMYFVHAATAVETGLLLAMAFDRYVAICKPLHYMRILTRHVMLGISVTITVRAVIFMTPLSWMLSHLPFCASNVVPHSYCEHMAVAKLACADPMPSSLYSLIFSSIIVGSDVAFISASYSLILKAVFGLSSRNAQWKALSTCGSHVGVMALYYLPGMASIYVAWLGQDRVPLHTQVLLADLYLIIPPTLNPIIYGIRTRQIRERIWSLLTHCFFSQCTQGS
Procedure, shortened: as §1

UniProt Q8VG49 = target: T6, UniProt Q8VG49
T6 sequence (whole entry): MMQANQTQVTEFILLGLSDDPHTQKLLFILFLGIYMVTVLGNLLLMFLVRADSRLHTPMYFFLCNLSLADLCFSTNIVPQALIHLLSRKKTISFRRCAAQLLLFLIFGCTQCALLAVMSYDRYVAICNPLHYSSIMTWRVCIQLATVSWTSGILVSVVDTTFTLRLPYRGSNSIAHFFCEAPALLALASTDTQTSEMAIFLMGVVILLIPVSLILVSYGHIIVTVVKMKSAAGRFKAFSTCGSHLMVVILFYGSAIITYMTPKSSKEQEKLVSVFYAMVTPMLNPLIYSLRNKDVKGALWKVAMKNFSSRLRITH
Procedure, shortened: as §1

UniProt Q8VG77 = target: T7, UniProt Q8VG77
T7 sequence (whole entry): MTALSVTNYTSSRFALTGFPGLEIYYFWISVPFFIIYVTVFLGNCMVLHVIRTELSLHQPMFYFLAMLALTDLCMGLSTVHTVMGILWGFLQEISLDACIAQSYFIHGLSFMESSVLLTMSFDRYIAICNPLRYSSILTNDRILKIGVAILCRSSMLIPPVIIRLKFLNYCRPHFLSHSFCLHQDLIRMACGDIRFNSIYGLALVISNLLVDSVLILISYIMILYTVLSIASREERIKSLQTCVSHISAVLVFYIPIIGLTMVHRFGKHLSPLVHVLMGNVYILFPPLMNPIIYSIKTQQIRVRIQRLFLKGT
Procedure, shortened: as §1

UniProt Q8VG96 = target: T8, UniProt Q8VG96
T8 sequence (whole entry): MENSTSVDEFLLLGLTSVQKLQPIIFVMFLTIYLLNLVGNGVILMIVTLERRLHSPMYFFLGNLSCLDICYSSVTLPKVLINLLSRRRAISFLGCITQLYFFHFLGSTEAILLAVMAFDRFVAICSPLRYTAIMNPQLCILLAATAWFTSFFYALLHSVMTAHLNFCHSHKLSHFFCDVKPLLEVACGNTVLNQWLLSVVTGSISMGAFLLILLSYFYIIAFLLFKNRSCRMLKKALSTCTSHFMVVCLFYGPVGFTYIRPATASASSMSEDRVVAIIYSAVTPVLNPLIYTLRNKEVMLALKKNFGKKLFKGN
Procedure, shortened: as §1

UniProt Q8VGC6 = target: T9, UniProt Q8VGC6
T9 sequence (whole entry): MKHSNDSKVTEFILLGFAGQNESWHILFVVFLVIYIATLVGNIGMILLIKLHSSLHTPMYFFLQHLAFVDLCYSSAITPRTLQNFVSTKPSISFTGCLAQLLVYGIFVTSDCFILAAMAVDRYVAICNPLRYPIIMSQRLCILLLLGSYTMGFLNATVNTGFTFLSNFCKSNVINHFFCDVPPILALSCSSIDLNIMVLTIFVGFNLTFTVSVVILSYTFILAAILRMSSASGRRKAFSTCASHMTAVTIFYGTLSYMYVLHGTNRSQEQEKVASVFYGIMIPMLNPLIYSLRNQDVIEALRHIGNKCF
Procedure, shortened: as §1

UniProt Q8VGD7 = target: T10, UniProt Q8VGD7
T10 sequence (whole entry): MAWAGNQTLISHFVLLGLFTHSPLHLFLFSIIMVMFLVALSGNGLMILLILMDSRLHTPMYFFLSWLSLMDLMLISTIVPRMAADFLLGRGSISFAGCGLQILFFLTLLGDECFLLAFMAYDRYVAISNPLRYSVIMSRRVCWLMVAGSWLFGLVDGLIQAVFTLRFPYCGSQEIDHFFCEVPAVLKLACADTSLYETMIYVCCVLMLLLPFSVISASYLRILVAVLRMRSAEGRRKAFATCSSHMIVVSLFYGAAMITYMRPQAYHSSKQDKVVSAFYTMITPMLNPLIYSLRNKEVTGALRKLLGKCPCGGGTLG
Procedure, shortened: as §1

UniProt Q8VGH1 = target: T11, UniProt Q8VGH1
T11 sequence (whole entry): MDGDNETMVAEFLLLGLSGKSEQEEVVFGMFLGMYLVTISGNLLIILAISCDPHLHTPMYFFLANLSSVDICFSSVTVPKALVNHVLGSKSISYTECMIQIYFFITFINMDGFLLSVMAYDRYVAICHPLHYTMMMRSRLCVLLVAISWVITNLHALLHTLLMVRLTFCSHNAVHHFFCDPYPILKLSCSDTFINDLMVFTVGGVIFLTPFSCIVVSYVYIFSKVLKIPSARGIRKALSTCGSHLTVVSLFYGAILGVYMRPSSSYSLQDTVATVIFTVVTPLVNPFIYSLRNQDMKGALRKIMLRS
Procedure, shortened: as §1

UniProt Q8VGJ1 = target: T12, UniProt Q8VGJ1
T12 sequence (whole entry): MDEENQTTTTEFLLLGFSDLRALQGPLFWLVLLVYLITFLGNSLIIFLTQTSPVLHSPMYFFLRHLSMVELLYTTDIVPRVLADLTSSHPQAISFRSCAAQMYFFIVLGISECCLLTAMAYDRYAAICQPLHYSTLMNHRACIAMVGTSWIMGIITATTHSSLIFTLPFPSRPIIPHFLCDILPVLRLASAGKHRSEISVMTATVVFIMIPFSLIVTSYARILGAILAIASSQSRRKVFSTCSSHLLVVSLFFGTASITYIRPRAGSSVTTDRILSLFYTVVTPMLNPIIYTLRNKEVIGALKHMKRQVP
Procedure, shortened: as §1

Measured: odorant receptor agonist call

CCC1CCC(=O)O1 (configuration not stated)
active: UniProt Q8VGC6
inactive: all other assays above
